Measured values of several laboratories.
Compare with care: the assays were run in different laboratories.
Nuclear receptor subfamily 4 group A member 2: Nuclear receptor subfamily 4 group A member 2 (Homo sapiens, UniProt P43354)
P2RY14: P2Y purinoceptor 14 (P2RY14, Homo sapiens, UniProt Q15391)
IRAK4: Interleukin-1 receptor-associated kinase 4 (IRAK4, Homo sapiens, UniProt Q9NWZ3)

For COCCOCc1ccc(-c2cc3onc(-c4ccccc4)c3c(=O)n2C)cc1, the ΔTm was -0.54 °C (Nuclear receptor subfamily 4 group A member 2; thermal stability, DSF; 100 µM).
CC(C)OC(=O)[C@H](Cc1c[nH]c2ccccc12)NC(=O)C1COc2ccccc2O1 (stereo partly shown) gave an inhibition of 9.84% (P2RY14; cAMP, antagonist; HEK293; 0.1 µM).
For Cc1cc(O)c(-c2ccc([C@@H](C)CN(C)C)cc2)c2c1[nH]c(=O)c1sccc12, the inhibition was 10.5% (TRAF2 and NCK-interacting protein kinase (TNIK, Homo sapiens, UniProt Q9UKE5); enzyme activity, inhibitor; 0.1 µM).
With NC/C(=C\F)COc1cccc(Cn2c(=S)[nH]c(=O)c3[nH]cnc32)c1 the remaining activity was 149% (Eosinophil peroxidase (Homo sapiens, UniProt P11678); enzyme activity, inhibitor; 5 µM).
COc1cccc2c(Nc3ccc4[nH]c(C(=O)N/N=C/c5ccc(SC)cc5)cc4c3)cc(C)nc12 gave a ΔTm of 0.02 °C (Nuclear receptor subfamily 4 group A member 2; thermal stability, DSF; 100 µM).
C[C@H](NC(=O)C(=O)Nc1ccccc1C(C)(C)C)C(=O)N[C@@H](CC(=O)O)C(=O)COc1c(F)c(F)cc(F)c1F gave a kinact/KI of 2.42e+06 M⁻¹ s⁻¹ (Caspase-1 (CASP1, Homo sapiens, UniProt P29466); enzyme activity, inhibitor).
For O=C(COc1ccc(C(F)(F)F)cc1)N[C@@H](Cc1c[nH]c2ccccc12)C(=O)O, the inhibition was 34.8% (P2RY14; cAMP, antagonist; HEK293; 0.1 µM).
C#Cc1cc(-c2cc(Nc3nc(N[C@@H](C)c4ccc(F)cn4)ncc3Cl)n[nH]2)ccc1C=O gave an inhibition of 82.1% (Tyrosine-protein kinase JAK3 (JAK3, Homo sapiens, UniProt P52333); enzyme activity, inhibitor; 0.2 µM).
CC(C)OC(=O)[C@H](Cc1c[nH]c2ccccc12)NC(=O)COc1ccc(Cl)cc1 gave an inhibition of 39.6% (P2RY14; cAMP, antagonist; HEK293; 0.1 µM).
For COC(=O)c1cn(C)c2ccc(-c3cccnc3)cc12, the ΔTm was -0.46 °C (Nuclear receptor subfamily 4 group A member 2; thermal stability, DSF; 100 µM).
For N#Cc1ccc(NC(=O)Nc2ccccc2)cc1, the remaining binding was 96% (Tyrosine-protein kinase JAK3, JH1 (JAK3, Homo sapiens, UniProt P52333); cell-free assay, competition with immobilised ligand; 25 µM).
With O=C(O)C[C@H](O)C[C@H](O)/C=C/c1c(C2CC2)nc2ccccc2c1-c1ccc(F)cc1 the ΔTm was -0.36 °C (Nuclear receptor subfamily 4 group A member 2; thermal stability, DSF; 100 µM).
With CC(C)OC(=O)[C@H](Cc1c[nH]c2ccccc12)NC(=O)c1ccc2nccnc2c1 the inhibition was 89.6% (P2RY14; cAMP, antagonist; HEK293; 0.1 µM).
For CCCCCCCC(=O)c1cc(OC)c(OC)c(OC)c1CC(=O)OCC, the ΔTm was -1.02 °C (Nuclear receptor subfamily 4 group A member 2; thermal stability, DSF; 100 µM).
For O=C(COc1ccccc1)N[C@@H](Cc1c[nH]c2ccccc12)C(=O)O, the inhibition was 82.7% (P2RY14; cAMP, antagonist; HEK293; 0.1 µM).
The remaining activity of C#Cc1cnc(Nc2ccc(CO)cc2)nc1Nc1ccccc1C(=O)NC is reported as 1.23% (IRAK4; enzyme activity, inhibitor, radiometric; 1 µM).
C1=C/COCc2cc(ccc2OCCN2CCCC2)Nc2nccc(n2)-c2cccc(c2)COC/1 gave a remaining binding of 89% (Cyclin-dependent kinase-like 1 (CDKL1, Homo sapiens, UniProt Q00532); binding; 0.1 µM).
For CCCCC(=O)Nc1ccc(-c2ccc3ncn(CCC)c(=O)c3c2)cn1, the remaining binding was 89% (Ribosomal protein S6 kinase alpha-4, N-terminal kinase domain (RPS6KA4, Homo sapiens, UniProt O75676); binding, competition with immobilised ligand; 0.5 µM).
CCN1/C(=C/C(C)=O)Sc2ccc(F)cc21 has an inhibition of 0% (Corticotropin-releasing factor receptor 1 (CRHR1, Homo sapiens, UniProt P34998); ligand displacement, radioligand; 10 µM).
O=C(N[C@@H](Cc1c[nH]c2ccccc12)C(=O)O)c1cccs1 gave an inhibition of 68% (P2RY14; cAMP, antagonist; HEK293; 0.1 µM).
The remaining activity of CNC(=O)c1ccccc1Nc1nc(Nc2ccc(CO)nc2)ncc1Cl is reported as 1.87% (IRAK4; enzyme activity, inhibitor, radiometric; 1 µM).
The ΔTm of O=C(O)CCc1nc(-c2ccccc2)c(-c2ccccc2)o1 is reported as -0.6 °C (Nuclear receptor subfamily 4 group A member 2; thermal stability, DSF; 100 µM).
The inhibition of O=C(N[C@@H](Cc1c[nH]c2ccccc12)C(=O)O)c1c[nH]c2ccccc12 is reported as 36.7% (P2RY14; cAMP, antagonist; HEK293; 0.1 µM).
The remaining binding of C[C@]1(O)CCCN(c2nc(Nc3ccc(S(=O)(=O)N[C@H]4CC[C@H](CN5CCN(c6ccc(C7CCC(=O)NC7=O)cc6F)CC5)CC4)cc3Cl)ncc2C(F)(F)F)C1 (stereo partly shown) is reported as 32% (Serine/threonine-protein kinase ULK1 (ULK1, Homo sapiens, UniProt O75385); binding, competition with immobilised ligand; 1 µM).
CCC(C)(C)C(=O)O[C@H]1C[C@@H](C)C=C2C=C[C@H](C)[C@H](CC[C@@H]3C[C@@H](O)CC(=O)O3)[C@H]21 gave a ΔTm of -11 °C (Nuclear receptor subfamily 4 group A member 2; thermal stability, DSF; 100 µM).
The remaining binding of COc1ccc2oc(-c3ccc4nc(N)oc4c3)c/c(=N\c3ccccc3NC(=O)CCN)c2c1 is reported as 101% (Eukaryotic elongation factor 2 kinase (EEF2K, Homo sapiens, UniProt O00418); binding; 1 µM).
For COc1cccc(-c2ccc(NC(=O)C3=C(C(=O)O)CCC3)c(F)c2)c1, the ΔTm was -1.52 °C (Nuclear receptor subfamily 4 group A member 2; thermal stability, DSF; 100 µM).
The inhibition of O=C(COc1ccc(Cl)cc1)N[C@@H](Cc1c[nH]c2ccccc12)C(=O)O is reported as 47.6% (P2RY14; cAMP, antagonist; HEK293; 0.1 µM).
